# Active and inactive are the calls of the source. The calls are words filed in the database; no cut-off is given here. Non-standard residues stand in square brackets, D forms with d. Residues, ends and D or L forms follow the SMILES beside them. NMeF = CN[C@@H](Cc1ccccc1)C(=O)O
# Legend:
# [1] = target: T1, Mu-type opioid receptor (Homo sapiens, UniProt P35372); assay: Agonist activity at mu opioid receptor (unknown origin) expressed in HEK293-A cells assessed as reduction in forskolin-induced cAMP accumulation incubated for 30 mins by competition PKA binding assay; type: functional, cell-based; details: read-out: EC50
# Method in brief: (§1)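 cAMP functional read-out in transfected cells. Log EC50 ± standard error was obtained by nonlinear regression of data from at least three independent experiments run in duplicate.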
# [2] = target: T1, Mu-type opioid receptor; assay: Agonist activity at mu opioid receptor (unknown origin) expressed in HEK293-A cells assessed as reduction in forskolin-induced cAMP accumulation incubated for 30 mins by competition PKA binding assay relative to Tyr-D-Ala-Gly-Phe-Gln-Pro-Gln-Arg-Phe-NH2; type: functional, cell-based; details: filed as agonist; method in brief: as §1
# [3] = target: Kappa-type opioid receptor (Homo sapiens, UniProt P41145); assay: Agonist activity at kappa opioid receptor (unknown origin) expressed in HEK293-A cells assessed as reduction in forskolin-induced cAMP accumulation incubated for 30 mins by competition PKA binding assay; type: functional, cell-based; method in brief: as §1
# [4] = target: T2, Delta-type opioid receptor (Homo sapiens, UniProt P41143); assay: Agonist activity at delta opioid receptor (unknown origin) expressed in HEK293-A cells assessed as reduction in forskolin-induced cAMP accumulation incubated for 30 mins by competition PKA binding assay; type: functional, cell-based; method in brief: as §1
# [5] = target: T2, Delta-type opioid receptor; assay: Agonist activity at delta opioid receptor (unknown origin) expressed in HEK293-A cells assessed as reduction in forskolin-induced cAMP accumulation incubated for 30 mins by competition PKA binding assay relative to Tyr-D-Ala-Gly-Phe-Gln-Pro-Gln-Arg-Phe-NH2; type: functional, cell-based; details: filed as agonist; method in brief: as §1
# [6] = target: T3, Neuropeptide FF receptor 1 (Homo sapiens, UniProt Q9GZQ6); assay: Agonist activity at NPFFR1 (unknown origin) expressed in HEK293-A cells assessed as reduction in forskolin-induced cAMP accumulation incubated for 30 mins by competition PKA binding assay; type: functional, cell-based; details: read-out: EC50; method in brief: as §1
# [7] = target: T3, Neuropeptide FF receptor 1; assay: Agonist activity at NPFFR1 (unknown origin) expressed in HEK293-A cells assessed as reduction in forskolin-induced cAMP accumulation incubated for 30 mins by competition PKA binding assay relative to Tyr-D-Ala-Gly-Phe-Gln-Pro-Gln-Arg-Phe-NH2; type: functional, cell-based; details: filed as agonist; method in brief: as §1
# [8] = target: T4, Neuropeptide FF receptor 2 (Homo sapiens, UniProt Q9Y5X5); assay: Agonist activity at NPFFR2 (unknown origin) expressed in HEK293-A cells assessed as reduction in forskolin-induced cAMP accumulation incubated for 30 mins by competition PKA binding assay; type: functional, cell-based; details: read-out: EC50; method in brief: as §1
# [9] = target: T4, Neuropeptide FF receptor 2; assay: Agonist activity at NPFFR2 (unknown origin) expressed in HEK293-A cells assessed as reduction in forskolin-induced cAMP accumulation incubated for 30 mins by competition PKA binding assay relative to Tyr-D-Ala-Gly-Phe-Gln-Pro-Gln-Arg-Phe-NH2; type: functional, cell-based; details: filed as agonist; method in brief: as §1
# [10] = test system: Mus musculus; assay: Antinociceptive activity in mouse dosed repeated icv injections for 6 days by radiant heat tail-flick test; type: functional; details: time 6 day
# Method in brief: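 Mice received the same icv dose once daily for 6 days in the radiant heat tail-flick test. Tolerance was judged by comparing the antinociceptive response on day 1 with day 6. Values are mean ± SEM.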
# [11] = test system: Mus musculus; assay: Antinociceptive activity in mouse assessed as development of tolerance dosed repeated icv injections for 6 days by radiant heat tail-flick test; type: functional, organism-based; details: time 6.0 day
# Method in brief: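 Tail-flick test in mice. Peptide was given icv once daily for 6 days at a fixed dose. Antinociceptive responses to the same dose on day 1 and day 6 were compared to judge tolerance. Values are mean ± SEM.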
# [12] = test system: Mus musculus; assay: Antinociceptive activity in mouse assessed as time duration of antinociceptive effect dosed repeated icv injections for 6 days by radiant heat tail-flick test; type: functional; details: time 6 day
# [13] = test system: Mus musculus; assay: Antinociceptive activity in mouse assessed as time for peak antinociceptive effect dosed repeated icv injections for 6 days by radiant heat tail-flick test; type: functional; details: time 6 day
# [14] = Half life in mouse brain membrane homogenate at 10 uM by HPLC analysis; type: ADME, cell membranes
# [15] = test system: Mus musculus; assay: Antinociceptive activity in mouse at 50 pmol, […] pre-treated with 5 nmol, icv opioid receptor antagonist naloxone 10 mins prior to test compound dosing by radiant heat tail-flick test; type: functional, organism-based
# [16] = test system: Mus musculus; assay: Antinociceptive activity in mouse at 50 pmol, […] pre-treated with 10 nmol, icv mu opioid receptor antagonist beta-funaltrexamine 4 hrs prior to test compound dosing by radiant heat tail-flick test; type: functional, organism-based
# [17] = test system: Mus musculus; assay: Antinociceptive activity in mouse at 50 pmol, […] pre-treated with 10 nmol, icv kappa opioid receptor antagonist nor-binaltorphimine 30 mins prior to test compound dosing by radiant heat tail-flick test; type: functional, organism-based
# [18] = test system: Mus musculus; assay: Antinociceptive activity in mouse at 50 pmol, […] pre-treated with 10 nmol, icv delta opioid receptor antagonist naltrindole 20 mins prior to test compound dosing by radiant heat tail-flick test; type: functional, organism-based
# [19] = test system: Mus musculus; assay: Antinociceptive activity in mouse at 50 pmol, […] pre-treated with 10 nmol, icv nonselective NPFF receptor antagonist RF9 by radiant heat tail-flick test; type: functional, organism-based
# [20] = test system: Mus musculus; assay: Antinociceptive activity in ip dosed mouse by radiant heat tail-flick test; type: functional
# [21] = test system: Mus musculus; assay: Antinociceptive activity in icv dosed mouse assessed as inhibition of phase I flinching behaviors by formalin-induced nociceptive behavioral test; type: functional
# [22] = test system: Mus musculus; assay: Antinociceptive activity in icv dosed mouse assessed as inhibition of phase II flinching behaviors by formalin-induced nociceptive behavioral test; type: functional
# [23] = test system: Mus musculus; assay: Antinociceptive activity in icv dosed mouse model of CFA-induced chronic inflammatory pain assessed as reduction in tactile hyperalgesia measured after 15 to 90 mins post dose; type: functional; details: time 15-90 min
# [24] = Toxicity in mouse assessed as latency to fall off the rod at 200 pmol, icv measured after 10 to 30 mins by rotarod test; details: in vivo, icv_or_intrathecal, time 10-30 min
# [25] = test system: Mus musculus; assay: Antinociceptive activity in mouse model of CFA-induced chronic inflammatory pain assessed as reduction in tactile hyperalgesia at 30 pmol, icv dosed once daily for 6 days; type: functional, organism-based; details: time 6.0 day
# [26] = Toxicity in mouse assessed as latency to fall off the rod at 30 mg/kg, ip measured after 10 to 30 mins by rotarod test; type: organism-based; details: in vivo, time 10-30 min
smiles,measurement,setting,value
C[C@@H](NC(=O)[C@@H](N)Cc1ccc(O)cc1)C(=O)NCC(=O)N(C)[C@@H](Cc1ccccc1)C(=O)NCC(=O)N1CCC[C@H]1C(=O)N[C@@H](CCC(N)=O)C(=O)N[C@@H](CCCNC(=N)N)C(=O)N[C@@H](Cc1ccccc1)C(N)=O (H-Y[dA]G[NMeF]GPQRF-NH2),EC50,[1],38.6 nM
same,Emax,[2],81.6%
same,EC50,[3],1490 nM
same,EC50,[4],575 nM
same,Emax,[5],85.4%
same,EC50,[6],973 nM
same,Emax,[7],69.8%
same,EC50,[8],311 nM
same,Emax,[9],73.3%
same,ED50,[10],0.0163 nmol
same,Activity,[11],Active
same,Time,[12],>60 min
same,Time,[13],20 min
same,half-life at 10 µM,[14],1.44 h
same,Activity,[15],inactive
same,Activity,[16],Active
same,Activity,[17],Active
same,Activity,[18],inactive
same,Activity,[19],Active
same,Activity,[20],Dose-dependent effect
same,ED50,[20],26.6 mg/kg
same,Activity,[21],Dose-dependent effect
same,ED50,[21],18.8 pmol
same,Activity,[22],Dose-dependent effect
same,ED50,[22],103.4 pmol
same,Activity,[23],Dose-dependent effect
same,ED50,[23],3.92 pmol
same,Activity,[24],Non-Toxic
same,Activity,[25],Active
same,Activity,[26],Non-Toxic

# — ChEMBL document CHEMBL4715798, “Structure-Based Optimization of Multifunctional Agonists for Opioid and Neuropeptide FF Receptors with Potent Nontolerance Forming Analgesic Activities” (J Med Chem, 2016)
